Test results reported in ChEMBL document CHEMBL4261487, “Small structural changes of the imidazopyridine diacylglycerol acyltransferase 2 (DGAT2) inhibitors produce an improved safety profile” (Medchemcomm, 2017).
≈ marks a conversion by molar mass, not a printed value.

Key:
UGT = assay: (§1) Drug metabolism in human liver microsomes assessed as UGT-mediated glucuronidation by measuring clearance rate; assay type: ADME; conditions: liver microsomes, read-out: CLH
CYP3A4 = CYP3A4 (Homo sapiens, UniProt P08684); assay: (§2) Drug metabolism in human liver microsomes assessed as CYP3A4-mediated oxidative metabolism by measuring clearance rate; assay type: ADME; conditions: liver microsomes, read-out: CLH
[1] = molecular target: T1, Diacylglycerol O-acyltransferase 2 (Homo sapiens, UniProt Q96PD7); assay: Inhibition of human DGAT2
T1 sequence (Q96PD7 whole entry): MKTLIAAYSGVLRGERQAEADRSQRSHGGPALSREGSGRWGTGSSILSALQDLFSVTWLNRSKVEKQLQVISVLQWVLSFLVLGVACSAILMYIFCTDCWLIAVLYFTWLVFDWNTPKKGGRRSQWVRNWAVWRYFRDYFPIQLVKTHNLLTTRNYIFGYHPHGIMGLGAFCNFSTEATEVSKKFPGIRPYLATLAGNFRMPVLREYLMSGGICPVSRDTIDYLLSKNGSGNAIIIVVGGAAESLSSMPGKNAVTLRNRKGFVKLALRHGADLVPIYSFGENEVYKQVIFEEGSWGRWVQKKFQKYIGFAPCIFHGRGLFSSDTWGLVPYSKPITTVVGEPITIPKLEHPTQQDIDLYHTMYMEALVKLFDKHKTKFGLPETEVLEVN
In short: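 IC50 against human DGAT2 in an enzymatic assay, reported as the geometric mean of at least three replicates with SEM.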

Rattus norvegicus = assay: In vivo DGAT2 inhibition in po dosed sucrose-fed rat assessed as decrease in plasma triglyceride levels after 2 hrs; assay type: functional, organism-based
In short: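 Rats fed a high-sucrose diet, single oral dose of test article or vehicle; plasma TG measured in tail-vein blood 2 h post dose; n = 7–8 per group; results as percent change from vehicle group, one-way ANOVA with Dunnett's test.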

Canis familiaris [2] = assay: Unbound AUC in beagle dog at 3 mg/kg, po qd administered for 1 month; assay type: ADME, organism-based, Canis lupus familiaris; conditions: in vivo
In short: (§3)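 Beagle dogs were dosed orally once daily in a 14-day exploratory study or 1-month toxicity studies. Steady-state systemic exposure over the 24 h dosing interval is reported as the mean of male and female values combined.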

Canis familiaris [3] = assay: Unbound AUC in beagle dog at 30 mg/kg, po qd administered for 1 month; assay type: ADME, organism-based, Canis lupus familiaris; conditions: in vivo; in short: as §3
Canis familiaris [4] = assay: In vivo inhibition of DGAT2 in beagle dog assessed as coverage of in vitro IC50 for dog DGAT2 at 10 mg/kg, po qd administered for 1 month; assay type: functional, Canis lupus familiaris; design: scale not given: the % may be the effect or the level left
In short: (§4)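 Beagle dogs, once-daily oral dosing for 14 days or 1 month; systemic exposure with sexes combined; coverage is the average % above dog DGAT2 IC50 at steady state over the 24 h dosing interval.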

[5] = Apparent intrinsic clearance in human hepatocytes assessed per million cells; assay type: ADME, cell-based, Hepatocyte
Canis familiaris [6] = assay: Toxicity in beagle dog at 3 to 30 mg/kg, po qd administered for 1 month; assay type: organism-based, Canis lupus familiaris; conditions: in vivo
[7] = Half life in beagle dog at 1 mg/kg, iv; assay type: ADME, organism-based, Canis lupus familiaris; conditions: in vivo
[8] = Ratio of Cmax in beagle dog at 10 mg/kg, po qd administered for 1 month to IC50 for in vitro inhibition of dog DGAT2; assay type: organism-based, Canis lupus familiaris; conditions: in vivo
In short: (§5)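 One-month toxicity study in Beagle dogs with N = 2/sex/dose. Plasma exposure at each dose level was referenced to the dog DGAT2 enzymatic IC50, reported as the geometric mean of at least three replicates.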

Canis familiaris [9] = assay: Unbound Cmax in beagle dog at 10 mg/kg, po qd administered for 1 month; assay type: ADME, organism-based, Canis lupus familiaris; conditions: in vivo; in short: as §3
[10] = Plasma clearance in beagle dog at 1 mg/kg, iv; assay type: ADME, organism-based, Canis lupus familiaris
[11] = Thermodynamic solubility of the compound at pH 6.5; assay type: physicochemical; conditions: buffer, read-out: Therm_solubility
Canis familiaris [12] = assay: Unbound Cmax in beagle dog at 30 mg/kg, po qd administered for 1 month; assay type: ADME, organism-based, Canis lupus familiaris; conditions: in vivo
In short: (§6)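 One-month dog toxicity study with once-daily oral dosing. Toxicity groups were 2/sex/dose, and unbound peak exposure was taken from toxicokinetic sampling.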

[13] = Half life in beagle dog at 5 mg/kg, po; assay type: ADME, organism-based, Canis lupus familiaris; conditions: in vivo
[14] = molecular target: T2, Diacylglycerol O-acyltransferase 2 (Canis lupus familiaris, UniProt A0A8I3NDW2); assay: Inhibition of dog DGAT2
T2 sequence (A0A8I3NDW2 whole entry): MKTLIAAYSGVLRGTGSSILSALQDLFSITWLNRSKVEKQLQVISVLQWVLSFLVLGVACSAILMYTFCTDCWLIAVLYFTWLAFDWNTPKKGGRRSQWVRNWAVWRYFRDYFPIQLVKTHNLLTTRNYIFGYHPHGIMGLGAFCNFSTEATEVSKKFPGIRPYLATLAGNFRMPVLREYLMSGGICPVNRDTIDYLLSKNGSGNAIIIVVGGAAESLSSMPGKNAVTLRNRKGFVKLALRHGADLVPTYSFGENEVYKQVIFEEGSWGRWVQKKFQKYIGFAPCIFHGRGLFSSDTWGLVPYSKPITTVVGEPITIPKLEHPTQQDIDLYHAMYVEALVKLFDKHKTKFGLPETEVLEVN

Canis familiaris [15] = assay: In vivo inhibition of DGAT2 in beagle dog assessed as coverage of in vitro IC50 for dog DGAT2 at 3 mg/kg, po qd administered for 1 month; assay type: functional, Canis lupus familiaris; design: scale not given: the % may be the effect or the level left; in short: as §4
[16] = as §1; assay type: ADME; conditions: microsomes
[17] = Drug metabolism in human liver microsomes assessed as fraction of UGT-mediated glucuronidation preincubated for 5 mins followed by addition of NADPH regenerating system and measured after 2.5 to 60 mins; assay type: ADME
In short: (§7)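 Fractions of metabolism attributed to CYP oxidation and UGT glucuronidation were derived from human liver microsomal incubations. For the glucuronidation arm, microsomes were supplemented with the UGT cofactor UDP-glucuronic acid.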

Cytochrome P450 3A4 [18] = molecular target: T3, Cytochrome P450 3A4 (Homo sapiens, UniProt P08684); assay: Drug metabolism in human liver microsomes assessed as fraction of CYP3A4-mediated oxidative metabolism preincubated for 5 mins followed by addition of NADPH regenerating system and measured after 2.5 to 60 mins; assay type: ADME; in short: as §7
[19] = Fraction unbound in dog plasma; assay type: ADME, cell-free, Canis lupus familiaris
Canis familiaris [20] = assay: Unbound Cmax in beagle dog at 3 mg/kg, po qd administered for 1 month; assay type: ADME, organism-based, Canis lupus familiaris; conditions: in vivo; in short: as §6
[21] = molecular target: T4, Diacylglycerol O-acyltransferase 2 (Rattus norvegicus, UniProt Q5FVP8); assay: Inhibition of rat DGAT2
T4 sequence (Q5FVP8 whole entry): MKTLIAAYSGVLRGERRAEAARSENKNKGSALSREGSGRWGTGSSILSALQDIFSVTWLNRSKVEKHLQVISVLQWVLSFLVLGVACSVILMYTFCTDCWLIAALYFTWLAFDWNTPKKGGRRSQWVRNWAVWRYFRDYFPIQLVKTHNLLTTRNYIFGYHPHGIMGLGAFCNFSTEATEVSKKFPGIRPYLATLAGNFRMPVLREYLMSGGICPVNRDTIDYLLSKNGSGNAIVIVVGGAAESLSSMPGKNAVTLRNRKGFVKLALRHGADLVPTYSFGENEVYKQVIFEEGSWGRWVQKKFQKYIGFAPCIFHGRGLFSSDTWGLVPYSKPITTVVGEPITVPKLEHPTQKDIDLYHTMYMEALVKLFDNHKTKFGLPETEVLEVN

[22] = Apparent intrinsic clearance in dog hepatocytes assessed per million cells; assay type: ADME, cell-based, Canis lupus familiaris, Hepatocyte
[23] = molecular target: T5, Diacylglycerol O-acyltransferase 1 (Homo sapiens, UniProt O75907); assay: Inhibition of DGAT1 (unknown origin)
T5 sequence (O75907 whole entry): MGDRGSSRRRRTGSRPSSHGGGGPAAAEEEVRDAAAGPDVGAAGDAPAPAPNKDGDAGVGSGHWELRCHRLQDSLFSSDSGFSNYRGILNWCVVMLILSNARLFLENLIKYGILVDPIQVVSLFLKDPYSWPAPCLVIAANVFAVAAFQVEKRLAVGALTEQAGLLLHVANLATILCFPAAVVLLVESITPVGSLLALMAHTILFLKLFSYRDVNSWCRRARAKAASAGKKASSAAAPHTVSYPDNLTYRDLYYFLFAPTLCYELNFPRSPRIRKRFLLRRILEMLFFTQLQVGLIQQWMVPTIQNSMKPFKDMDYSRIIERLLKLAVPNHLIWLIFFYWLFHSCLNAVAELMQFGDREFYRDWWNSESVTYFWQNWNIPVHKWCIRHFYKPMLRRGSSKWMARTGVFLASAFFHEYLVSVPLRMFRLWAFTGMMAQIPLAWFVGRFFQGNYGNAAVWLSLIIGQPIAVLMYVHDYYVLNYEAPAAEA

[24] = Oral bioavailability in beagle dog at 5 mg/kg; assay type: ADME, organism-based, Canis lupus familiaris; conditions: in vivo
[25] = Apparent permeability of the compound at pH 7.4; assay type: ADME; conditions: not told
Cytochrome P450 3A4 [26] = molecular target: T3, Cytochrome P450 3A4; assay: as §2; assay type: ADME; conditions: microsomes
Canis familiaris [27] = assay: Unbound AUC in beagle dog at 10 mg/kg, po qd administered for 1 month; assay type: ADME, organism-based, Canis lupus familiaris; conditions: in vivo; in short: as §3
Canis familiaris [28] = assay: In vivo inhibition of DGAT2 in beagle dog assessed as coverage of in vitro IC50 for dog DGAT2 at 30 mg/kg, po qd administered for 1 month; assay type: functional, Canis lupus familiaris; design: scale not given: the % may be the effect or the level left; in short: as §4
[29] = Ratio of Cmax in beagle dog at 30 mg/kg, po qd administered for 1 month to IC50 for in vitro inhibition of dog DGAT2; assay type: organism-based, Canis lupus familiaris; conditions: in vivo; in short: as §5
[30] = Apparent intrinsic clearance in rat hepatocytes assessed per million cells; assay type: ADME, cell-based, Hepatocyte
[31] = Ratio of Cmax in beagle dog at 3 mg/kg, po qd administered for 1 month to IC50 for in vitro inhibition of dog DGAT2; assay type: organism-based, Canis lupus familiaris; conditions: in vivo; in short: as §5
[32] = Fraction unbound in rat plasma; assay type: ADME, cell-free
[33] = Volume of distribution at steady state in beagle dog at 1 mg/kg, iv; assay type: ADME, organism-based, Canis lupus familiaris; conditions: in vivo, read-out: Vdss
In short: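 Male Beagle dogs, single iv dose, crystalline form of compound; value is the mean of two experiments.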

Sequence of CYP3A4 (P08684 whole entry): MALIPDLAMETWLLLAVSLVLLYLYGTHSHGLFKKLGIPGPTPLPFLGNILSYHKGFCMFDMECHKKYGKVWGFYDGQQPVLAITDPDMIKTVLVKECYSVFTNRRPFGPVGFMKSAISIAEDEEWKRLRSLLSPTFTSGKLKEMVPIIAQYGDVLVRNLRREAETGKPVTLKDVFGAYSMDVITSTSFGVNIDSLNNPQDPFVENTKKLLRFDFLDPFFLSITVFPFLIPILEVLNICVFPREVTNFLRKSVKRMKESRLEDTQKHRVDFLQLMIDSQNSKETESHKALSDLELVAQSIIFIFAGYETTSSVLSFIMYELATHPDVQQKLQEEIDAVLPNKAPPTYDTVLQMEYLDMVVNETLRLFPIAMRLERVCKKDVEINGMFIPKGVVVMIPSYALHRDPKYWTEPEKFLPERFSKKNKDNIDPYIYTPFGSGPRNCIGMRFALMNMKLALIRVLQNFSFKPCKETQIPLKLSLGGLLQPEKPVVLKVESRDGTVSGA
T3 sequence (P08684 whole entry): as above

CC(c1nc2cnc(N3CCC[C@@H](C(=O)N4CCCC4)C3)nc2[nH]1)n1cc(Cl)cn1 (single isomer, unassigned; diastereomer 2)
microsomal CLint (UGT): 15.2 µL/min/mg
microsomal CLint (CYP3A4): 21.5 µL/min/mg
IC50 [1]: 37 nM

CC(c1nc2cnc(N3CCC[C@@H](C(=O)N4CCCC4)C3)nc2[nH]1)n1cc(Cl)cn1 (single isomer, unassigned; diastereomer 1) [listing 1 of 2 here]
inhibition (Rattus norvegicus): Dose-dependent effect

C[C@H](c1nc2ccc(N3CCC[C@@H](C(=O)N4CCCC4)C3)nc2[nH]1)n1cc(Cl)cn1
microsomal CLint (UGT): 7.6 µL/min/mg
microsomal CLint (CYP3A4): 26 µL/min/mg

CC(c1nc2cnc(N3CCC[C@@H](C(=O)N4CCCC4)C3)nc2[nH]1)n1cc(Cl)cn1 (single isomer, unassigned; diastereomer 1) [listing 2 of 2 here]
fAUC (Canis familiaris [2]): 149 ng·h/mL
fAUC (Canis familiaris [3]): 1560 ng·h/mL
Activity (Canis familiaris [4]): 50%
CLH(app) [5]: 13.1 µL/min
Activity (Canis familiaris [6]): Non-Toxic
half-life [7]: 66 min
Ratio [8]: 9
fCmax (Canis familiaris [9]): 487 nM
clearance [10]: 7.3 mL/min/kg
solubility thermodynamic [11]: 53 µg/mL (≈ 124 µM)
fCmax (Canis familiaris [12]): 1760 nM
half-life [13]: 228 min
IC50 [14]: 53 nM
Activity (Canis familiaris [15]): 21%
CLH [16]: 20.3 µL/min/mg
Ratio [17]: 0.52
Ratio (Cytochrome P450 3A4 [18]): 0.48
fraction unbound [19]: 0.25
fCmax (Canis familiaris [20]): 140 nM
IC50 [21]: 241 nM
CLH(app) [22]: < 8 µL/min
IC50 [23]: > 50 µM
bioavailability [24]: 32%
Papp [25]: 16.2 ×10⁻⁶ cm/s
CLH (Cytochrome P450 3A4 [26]): 23.5 µL/min/mg
fAUC (Canis familiaris [27]): 540 ng·h/mL
Activity (Canis familiaris [28]): 74%
Ratio [29]: 33
CLH(app) [30]: 12 µL/min
Ratio [31]: 3
fraction unbound [32]: 0.18
Vd [33]: 0.58 L/kg
IC50 [1]: 26 nM

CC(C)(c1nc2ccc(N3CCC[C@@H](C(=O)N4CCCC4)C3)nc2[nH]1)n1cc(Cl)cn1
microsomal CLint (CYP3A4): 35.4 µL/min/mg
